Consider 28 compounds from ChEMBL document CHEMBL3407426, “Synthesis and biological evaluations of novel endomorphin analogues containing α-hydroxy-β-phenylalanine (AHPBA) displaying mixed μ/δ opioid receptor agonist and δ opioid receptor antagonist activities” (Eur J Med Chem, 2015).

Each structure is given as a SMILES string. pKi: −log10 of the molar value. Where a SMILES comes first, the peptide text is derived from it. [ ]: non-standard residue; d: D form. ξ: configuration not given here. Dmt = Cc1cc(O)cc(C)c1C[C@H](N)C(=O)O; ξTiq(1-COOH) = O=C(O)C1NCCc2ccccc21; β3hF = N[C@H](CC(=O)O)Cc1ccccc1

One data set has as its target Mu-type opioid receptor (Rattus norvegicus, UniProt P33535). Briefly: Displacement of [3H]DAMGO from rat cortex mu opioid receptor after 30 mins by liquid scintillation counting analysis. In short, it runs like this:
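Rat cortex membranes prepared in 50 mM Tris pH 7.4, spun 16,500 rpm for 10 min, and incubated 30 min at 37 °C. Competition against [³H]DAMGO. Assay ended by filtration on BSA-soaked GF/B filters. Ki values are means of two experiments.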
(In a radioligand displacement assay an active substance lowers the binding of a labelled ligand.)

Data set [1] addresses Delta-type opioid receptor (Rattus norvegicus, UniProt P33533). Description: Displacement of [3H]DPDPE from rat cortex delta opioid receptor after 2.5 hrs by liquid scintillation counting analysis.
Data set [2] in a line: Half life in rat brain homogenate at 10 uM. It is filed as ADME, tissue-based. In short, it runs like this: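 Peptide at a final 10 µM in rat brain homogenate (protein 21.2 mg/mL), incubated at 37 °C. Aliquots quenched in acetonitrile with internal standard in triplicate, centrifuged, and analysed by LC-MS/MS in MRM mode. Half-life from pseudo-first-order loss of the analyte/internal-standard ratio; mean of at least three experiments ± SEM.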

The target of data set [3] is T1, Delta-type opioid receptor (Homo sapiens, UniProt P41143). Description: Agonist activity at delta opioid receptor (unknown origin) expressed in CHO cells assessed as change in cell morphology at 3.3 uM measured over 30 mins by label free binding assay relative to DPDPE. The class given is cell-based. In short, it runs like this:
(§1)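 Label-free biosensor (BIND) measuring cell spreading as increase in peak wavelength value. MOR in HEK293 cells, DOR in CHO cells, seeded 2 × 10⁴/well on fibronectin/collagen/albumin-coated plates and incubated overnight. Assay buffer was HBSS with 0.5–1% DMSO, equilibrated 30 min at room temperature before a baseline read. Compound added to a final 3.3 µM and read over 30 min. Response given as % of DAMGO 300 nM (MOR, n = 2) or DPDPE 10 nM (DOR, n = 4).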

The species named for a further data set is Rattus norvegicus. Description: Selectivity ratio of Ki for rat cortex mu opioid receptor to Ki for rat cortex delta opioid receptor. In short, it runs like this:
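Ki ratio (MOR/DOR), from Ki values that are means of two experiments. MOR: rat cortex homogenized in 50 mM Tris pH 7.4, spun, preincubated 30 min at 37 °C, spun again, then resuspended with bovine serum; displacement of [3H]DAMGO. DOR: 2 nM [3H]DPDPE; 2.5 h at 25 °C; unlabeled DPDPE as competitor. Filtration on GF/B.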

Data set [4] in a line: Selectivity ratio of Ki for guinea pig cortex/cerebella kappa opioid receptor to Ki for rat cortex delta opioid receptor. The procedure, abridged: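 Ki ratio (KOR/DOR), from Ki values that are means of two experiments. KOR: guinea pig cortex and cerebellum membranes in 50 mM Tris pH 7.4 with 10 mM MgCl2; 2 nM [3H]U69,593; 2 h at 25 °C; unlabeled U50,488 defines the curve and nonspecific binding. Filtration on GF/B.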

For data set [5], the target named is Mu-type opioid receptor (Homo sapiens) (UniProt P35372). Briefly: Agonist activity at mu opioid receptor (unknown origin) expressed in HEK293 cells assessed as change in cell morphology at 3.3 uM measured over 30 mins by label free binding assay relative to DAMGO. It is filed as cell-based. The procedure, abridged:
as §1

Data set [6] deals with T1, Delta-type opioid receptor. Description: Agonist activity at delta opioid receptor (unknown origin) expressed in CHO cells assessed as inhibition of forskolin-induced cAMP production at 500 nM after 30 mins by europium cryptate/d2 dye-based FRET analysis relative to DPDPE. The class given is functional, cell-based. In short, it runs like this:
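DOR-expressing CHO cells, 20,000/well, exposed to test compound at 500 nM with 4 µM forskolin in PBS containing 1 mM IBMX for 30 min at room temperature. Cells then lysed with Europium cryptate and d2 acceptor reagents for 1 h, and cAMP read by FRET. Expressed as % of the 500 nM DPDPE response, n = 4.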
On the technique in general: cAMP levels reflect the balance of adenylyl cyclase and phosphodiesterase activity.

T1 sequence (P41143 whole entry): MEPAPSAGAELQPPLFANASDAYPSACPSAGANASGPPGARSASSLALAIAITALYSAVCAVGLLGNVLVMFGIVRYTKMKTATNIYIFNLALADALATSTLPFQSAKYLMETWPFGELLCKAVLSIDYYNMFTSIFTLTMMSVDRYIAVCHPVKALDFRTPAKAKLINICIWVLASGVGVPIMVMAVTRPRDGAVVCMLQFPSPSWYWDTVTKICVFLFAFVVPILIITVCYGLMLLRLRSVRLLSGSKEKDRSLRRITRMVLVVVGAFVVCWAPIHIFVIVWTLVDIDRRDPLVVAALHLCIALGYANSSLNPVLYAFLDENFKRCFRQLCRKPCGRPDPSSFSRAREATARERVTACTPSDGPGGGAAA
Mu-type opioid receptor, sequence (P33535 whole entry): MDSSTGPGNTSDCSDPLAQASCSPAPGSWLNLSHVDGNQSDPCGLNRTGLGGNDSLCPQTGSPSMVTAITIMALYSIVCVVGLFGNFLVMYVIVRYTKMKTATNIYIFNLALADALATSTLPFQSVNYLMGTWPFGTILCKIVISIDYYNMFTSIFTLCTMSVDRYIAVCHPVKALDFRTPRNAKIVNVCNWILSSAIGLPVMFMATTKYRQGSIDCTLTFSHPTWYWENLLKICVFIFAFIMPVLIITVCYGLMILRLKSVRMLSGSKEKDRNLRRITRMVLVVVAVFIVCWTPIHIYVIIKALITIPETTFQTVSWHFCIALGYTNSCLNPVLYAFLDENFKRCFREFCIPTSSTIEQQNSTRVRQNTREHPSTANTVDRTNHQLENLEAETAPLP
Mu-type opioid receptor (Homo sapiens), sequence (P35372 whole entry): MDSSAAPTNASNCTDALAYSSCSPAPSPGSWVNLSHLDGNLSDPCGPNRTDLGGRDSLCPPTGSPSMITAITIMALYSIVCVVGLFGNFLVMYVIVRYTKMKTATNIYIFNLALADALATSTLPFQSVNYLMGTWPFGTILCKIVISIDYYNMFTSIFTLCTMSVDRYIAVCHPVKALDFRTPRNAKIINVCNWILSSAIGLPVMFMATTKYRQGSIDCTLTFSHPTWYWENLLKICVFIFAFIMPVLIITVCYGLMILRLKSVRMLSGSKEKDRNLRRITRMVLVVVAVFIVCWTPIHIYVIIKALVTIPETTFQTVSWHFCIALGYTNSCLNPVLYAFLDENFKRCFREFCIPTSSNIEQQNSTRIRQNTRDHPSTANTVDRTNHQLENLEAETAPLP
Delta-type opioid receptor (Rattus norvegicus, UniProt P33533), sequence (P33533 whole entry): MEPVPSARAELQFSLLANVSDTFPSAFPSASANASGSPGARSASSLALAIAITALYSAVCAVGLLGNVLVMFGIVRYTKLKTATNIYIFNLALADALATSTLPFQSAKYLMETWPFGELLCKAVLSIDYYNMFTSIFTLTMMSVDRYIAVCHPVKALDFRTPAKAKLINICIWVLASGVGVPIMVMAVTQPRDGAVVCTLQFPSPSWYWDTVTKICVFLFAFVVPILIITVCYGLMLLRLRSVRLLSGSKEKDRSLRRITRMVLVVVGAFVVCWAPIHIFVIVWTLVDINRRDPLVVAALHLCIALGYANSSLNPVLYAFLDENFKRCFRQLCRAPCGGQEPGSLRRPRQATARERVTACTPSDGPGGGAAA

As a reminder, the pKi is the Ki on a negative log10 scale, so that one unit is a factor of ten. As to `NC(=O)[C@H](O)[C@@H](Cc1ccccc1)NC(=O)[C@H](Cc1c[nH]c2ccccc12)NC(=O)[C@@H]1CCCN1C(=O)[C@@H](N)Cc1ccc(O)cc1`, the pKi on Mu-type opioid receptor is 6.61; in data set [1] it was 6.36.
In the same order, the values of `NC(=O)C(Cc1ccc(F)cc1)NC(=O)[C@H](O)[C@H](Cc1ccccc1)NC(=O)[C@@H]1CCCN1C(=O)[C@@H](N)Cc1ccc(O)cc1` (stereo not given in full) are 6.68 and 6.08.
One may read the half-life as the time needed for the level to fall by half in the phase considered. A higher half-life goes with slow loss. As to `NC(=O)C[C@H](Cc1ccccc1)NC(=O)[C@H](Cc1c[nH]c2ccccc12)NC(=O)[C@@H]1CCCN1C(=O)[C@@H](N)Cc1ccc(O)cc1`, the negative logarithm of the Ki (pKi) at Mu-type opioid receptor was 8.00; in data set [1], 5.39. Besides, the half-life at 10 µM in data set [2] came out at 4.57 min.
Take `NC(=O)[C@H](Cc1ccccc1)NC(=O)[C@H](Cc1c[nH]c2ccccc12)NC(=O)[C@@H]1CCCN1C(=O)[C@@H](N)Cc1ccc(O)cc1`: the Activity in data set [3] is 49%.
For the compound `NC(=O)[C@H](Cc1ccccc1)NC(=O)[C@H](O)[C@@H](Cc1ccccc1)NC(=O)[C@@H]1CCCN1C(=O)[C@@H](N)Cc1ccc(O)cc1`, the values for the pKi (on Mu-type opioid receptor; in data set [1]) were 5.68 and 5.91, respectively.
For `N=C(N)NCCC[C@H](NC(=O)[C@H](O)[C@H](Cc1ccccc1)NC(=O)[C@@H]1CCCN1C(=O)[C@@H](N)Cc1ccc(O)cc1)C(N)=O`, in that order: 7.07 and 6.32.
For the compound `Cc1cc(O)cc(C)c1C[C@H](N)C(=O)N1CCc2ccccc2C1C(=O)N[C@@H](Cc1ccccc1)C(=O)N[C@H](CC(N)=O)Cc1ccccc1` (stereo partly drawn) (H-[Dmt][ξTiq(1-COOH)]F[β3hF]-NH2), the negative-log Ki (pKi) on Mu-type opioid receptor was 7.82; in data set [1] it was 9.00. The Ratio Ki is 15 in the data set listed under Rattus norvegicus and 30 in data set [4]. This compound also returned a half-life at 10 µM in data set [2] of 28.9 min.
On to `NC(=O)[C@H](O)[C@H](Cc1ccccc1)NC(=O)[C@H](Cc1c[nH]c2ccccc12)NC(=O)[C@@H]1CCCN1C(=O)[C@@H](N)Cc1ccc(O)cc1`, for which the pKi is 7.60 on Mu-type opioid receptor and 6.34 in data set [1].
With `Cc1cc(O)cc(C)c1C[C@H](N)C(=O)N1CCc2ccccc2C1C(=O)N[C@@H](Cc1c[nH]c2ccccc12)C(=O)N[C@H](CC(N)=O)Cc1ccccc1` (stereo partly drawn) (H-[Dmt][ξTiq(1-COOH)]W[β3hF]-NH2), the negative logarithm of the Ki (pKi) on Mu-type opioid receptor is 7.85; in data set [1], 9.00. The half-life at 10 µM in data set [2] is more than 120 min.
Consider `NC(=O)[C@@H](O)[C@@H](Cc1ccccc1)NC(=O)[C@H](Cc1c[nH]c2ccccc12)NC(=O)[C@@H]1CCCN1C(=O)[C@@H](N)Cc1ccc(O)cc1`, for which the pKi was 6.75 on Mu-type opioid receptor and 6.54 in data set [1].
As to `NC(=O)[C@H](O)[C@H](Cc1ccccc1)NC(=O)[C@H](Cc1ccccc1)NC(=O)[C@@H]1CCCN1C(=O)[C@@H](N)Cc1ccc(O)cc1`, on Mu-type opioid receptor, the pKi is 7.48.
Same read-out and setting: the value for `NC(=O)[C@@H](O)[C@@H](Cc1ccccc1)NC(=O)[C@H](Cc1ccccc1)NC(=O)[C@@H]1CCCN1C(=O)[C@@H](N)Cc1ccc(O)cc1` was 6.49.
Turning to `NC(=O)C(Cc1ccc2ccccc2c1)NC(=O)[C@H](O)[C@H](Cc1ccccc1)NC(=O)[C@@H]1CCCN1C(=O)[C@@H](N)Cc1ccc(O)cc1` (stereo not given in full), the negative logarithm of the Ki (pKi) on Mu-type opioid receptor is 7.41; in data set [1], 6.12.
In the same order, the values of `NC(=O)[C@H](Cc1ccccc1)NC(=O)[C@@H](O)[C@@H](Cc1ccccc1)NC(=O)[C@@H]1CCCN1C(=O)[C@@H](N)Cc1ccc(O)cc1` are 6.69 and 6.23.
For `NC(=O)[C@H](Cc1ccccc1)NC(=O)[C@@H](O)[C@H](Cc1ccccc1)NC(=O)[C@@H]1CCCN1C(=O)[C@@H](N)Cc1ccc(O)cc1`, the pKi is 6.30 at Mu-type opioid receptor and 5.75 in data set [1].
In the same order, the values of `NC(=O)[C@H](Cc1ccccc1)NC(=O)C[C@H](Cc1ccccc1)NC(=O)[C@@H]1CCCN1C(=O)[C@@H](N)Cc1ccc(O)cc1` are 7.62 and 6.41.
In the case of `NC(=O)[C@H](O)[C@@H](Cc1ccccc1)NC(=O)[C@H](Cc1ccccc1)NC(=O)[C@@H]1CCCN1C(=O)[C@@H](N)Cc1ccc(O)cc1`, the negative logarithm of the Ki (pKi) on Mu-type opioid receptor is 6.35.
The inhibition is the drop in the measured response relative to a control, in per cent. For the compound `Cc1cc(O)cc(C)c1C[C@H](N)C(=O)N1CCc2ccccc2C1C(=O)N[C@@H](Cc1c[nH]c2ccccc12)C(=O)N[C@@H](Cc1ccccc1)[C@H](O)C(N)=O` (stereo not given in full), the results for the Activity in data set [5] and in data set [3] were 50% and 45%, respectively. The negative logarithm of the Ki (pKi) is 8.52 on Mu-type opioid receptor and 9.10 in data set [1]. In data set [2], the half-life at 10 µM is more than 120 min. In data set [6], the inhibition was found to be 104%.
The compound `NC(=O)[C@H](Cc1c[nH]c2ccccc12)NC(=O)[C@H](O)[C@H](Cc1ccccc1)NC(=O)[C@@H]1CCCN1C(=O)[C@@H](N)Cc1ccc(O)cc1` had a negative-log Ki (pKi) on Mu-type opioid receptor of 7.89.
Take `NC(=O)[C@@H](O)[C@H](Cc1ccccc1)NC(=O)[C@H](Cc1c[nH]c2ccccc12)NC(=O)[C@@H]1CCCN1C(=O)[C@@H](N)Cc1ccc(O)cc1`: the figures for the pKi (on Mu-type opioid receptor; in data set [1]) were 8.00 and 6.29, respectively. The same compound came in with a half-life at 10 µM in data set [2] of 3.57 min.
Consider `NC(=O)C[C@H](Cc1ccccc1)NC(=O)[C@H](Cc1ccccc1)NC(=O)[C@@H]1CCCN1C(=O)[C@@H](N)Cc1ccc(O)cc1`, for which the pKi on Mu-type opioid receptor was 7.64; in data set [1], 5.60.
For the compound `NC(=O)[C@H](Cc1ccccc1)NC(=O)[C@H](Cc1ccccc1)NC(=O)[C@@H]1CCCN1C(=O)[C@@H](N)Cc1ccc(O)cc1` [ENDOMORPHIN 2], the figures for the Activity in data set [5] and in data set [3] were 98% and 52%, respectively. The compound also registered a half-life at 10 µM in data set [2] of 0.75 min.
As for `Cc1cc(O)cc(C)c1C[C@H](N)C(=O)N1CCc2ccccc2C1C(=O)N[C@@H](Cc1ccccc1)C(=O)N[C@@H](Cc1ccccc1)[C@H](O)C(N)=O` (stereo not given in full), the Activity in data set [5] stood at 51%; in data set [3] it was 82%. Further, the pKi was 7.92 on Mu-type opioid receptor and 9.00 in data set [1]. For the same compound, in data set [2], the half-life at 10 µM amounted to 49 min.
Compound `NC(=O)[C@@H](O)[C@H](Cc1ccccc1)NC(=O)[C@H](Cc1ccccc1)NC(=O)[C@@H]1CCCN1C(=O)[C@@H](N)Cc1ccc(O)cc1` had a pKi on Mu-type opioid receptor of 7.77. In data set [2], this compound yielded a half-life at 10 µM of 2.3 min.
For `NC(=O)[C@H](Cc1ccccc1)NC(=O)[C@H](O)[C@H](Cc1ccccc1)NC(=O)[C@@H]1CCCN1C(=O)[C@@H](N)Cc1ccc(O)cc1`, the pKi at Mu-type opioid receptor is 8.05; in data set [1] it was 5.48. The same compound showed a half-life at 10 µM in data set [2] of 6.52 min.
On to `Cc1cc(O)cc(C)c1C[C@H](N)C(=O)N1CCc2ccccc2C1C(=O)N[C@@H](Cc1ccccc1)C(=O)N[C@@H](Cc1ccccc1)[C@@H](O)C(N)=O` (stereo not given in full), for which the Activity was determined as 52% in data set [5] and 22% in data set [3]. Further, the negative logarithm of the Ki (pKi) on Mu-type opioid receptor is 7.82; in data set [1], 9.30. The compound further displayed a half-life at 10 µM in data set [2] of 82.6 min.
On to `Cc1cc(O)cc(C)c1C[C@H](N)C(=O)N1CCc2ccccc2C1C(=O)N[C@@H](Cc1c[nH]c2ccccc12)C(=O)N[C@@H](Cc1ccccc1)C(N)=O` (stereo not given in full) (H-[Dmt][ξTiq(1-COOH)]WF-NH2), for which the Activity in data set [5] is 43%; in data set [3] it was 26%. For the same compound, the pKi at Mu-type opioid receptor is 8.30; in data set [1], 8.70. This compound also gave a half-life at 10 µM in data set [2] of 32.2 min. Moreover, the inhibition in data set [6] came out at 87%.
`Cc1cc(O)cc(C)c1C[C@H](N)C(=O)N1CCc2ccccc2C1C(=O)N[C@H](CC(=O)N[C@@H](Cc1ccccc1)C(N)=O)Cc1ccccc1` (stereo partly drawn) (H-[Dmt][ξTiq(1-COOH)][β3hF]F-NH2): the pKi on Mu-type opioid receptor was 8.22; in data set [1], 9.00. Also, in the data set listed under Rattus norvegicus, the Ratio Ki was 6. Moreover, the half-life at 10 µM in data set [2] was more than 120 min.
